# Measurements taken from ChEMBL document CHEMBL4732072, “Synthesis of 17β-hydroxysteroid dehydrogenase type 10 steroidal inhibitors: Selectivity, metabolic stability and enhanced potency” (Eur J Med Chem, 2021).
# System: not listed separately
# Assay: Inhibition of human 17-beta-HSD10 expressed in HEK293 cells assessed as reduction in oxidation of [14C]-estradiol to [14C]-estrone incubated for 40 hrs by thin layer chromatography
# Type: cell-based
# Conditions: not given
# How it was run: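 The same HEK-293[17β-HSD10] cell assay was used: 2.5 x 10^5 cells, 0.5% final DMSO, 1 µM E2/[14C]-E2 (9:1) for 40 h at 37°C, with Et2O extraction, TLC and radioactivity quantification. Inhibitor was tested from 0.01 to 5 µM in triplicate. IC50 was calculated from the inhibition curves.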
row,IC50 [nM],SMILES
1,1260,C#C[C@]1(O)CC[C@H]2[C@@H]3CC[C@H]4C[C@@](O)(CN5CCN(Cc6ccc(C(F)(F)F)c(OC)c6)CC5)CC[C@]4(C)[C@H]3CC[C@@]21C
2,2850,C[C@]12CC[C@](O)(CN3CCN(C(=O)c4ccc(C(=O)c5ccccc5)cc4)CC3)C[C@@H]1CC[C@@H]1[C@@H]2CC[C@]2(C)C(=O)CC[C@@H]12
3,140,COc1cc(CN2CCN(C[C@@]3(O)CC[C@@]4(C)[C@@H](CC[C@@H]5[C@@H]4CC[C@]4(C)C(=O)CC[C@@H]54)C3)CC2)ccc1C(F)(F)F

row,SMILES,IC50 [nM]
1,COc1cc(CN2CCN(C[C@@]3(O)CC[C@@]4(C)[C@@H](CC[C@@H]5[C@@H]4CC[C@]4(C)C(=O)CC[C@@H]54)C3)CC2)ccc1C,420
2,C[C@]12CC[C@](O)(CN3CCN(Cc4cnc5ccccc5c4)CC3)C[C@@H]1CC[C@@H]1[C@@H]2CC[C@]2(C)C(=O)CC[C@@H]12,970

# System: not listed separately
# Assay: Metabolic stability in human liver microsomes assessed as compound remaining at 1 uM incubated for 1 hr in presence of NADPH by HPLC-MS analysis
# Type: ADME, Microsome
# Conditions: read-out: Stabilty
# How it was run: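 Human liver microsomes (40 µg) were incubated with compound for 1 h at 37°C, with or without 10 mM NADPH, in 50 mM Tris with 10 mM MgCl2. The reaction was quenched with MeOH and centrifuged, and supernatants from 2 assays were pooled. Analysis was by HPLC-MS with UV at 190 nm. Remaining % = peak area with NADPH / area without NADPH x 100, from two experiments in duplicate.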
row,SMILES,"remaining at 1 h, 1 µM [%]"
1,COc1cccc(CN2CCN(C[C@@]3(O)CC[C@@]4(C)[C@@H](CC[C@@H]5[C@@H]4CC[C@]4(C)[C@H](O)CC[C@@H]54)C3)CC2)c1,70.6
2,COc1cccc(CN2CCN(C[C@@]3(O)CC[C@@]4(C)[C@@H](CC[C@@H]5[C@@H]4CC[C@]4(C)[C@@H](O)CC[C@@H]54)C3)CC2)c1,67.2
3,COc1cccc(CN2CCN(C[C@@]3(O)CC[C@@]4(C)[C@@H](CC[C@@H]5[C@@H]4CC[C@@]4(C)[C@H]5CCC4(F)F)C3)CC2)c1,34.1
4,C#C[C@]1(O)CC[C@H]2[C@@H]3CC[C@H]4C[C@@](O)(CN5CCN(Cc6cccc(OC)c6)CC5)CC[C@]4(C)[C@H]3CC[C@@]21C,45.5
5,COc1cccc(CN2CCN(C[C@@]3(O)CC[C@@]4(C)[C@@H](CC[C@@H]5[C@@H]4CC[C@]4(C)C(=O)C(C)(C)C[C@@H]54)C3)CC2)c1,54.5
6,COc1cccc(CN2CCN(C[C@@]3(O)CC[C@@]4(C)[C@@H](CC[C@@H]5[C@@H]4CC[C@@]4(C)[C@H]5CC[C@]4(C)O)C3)CC2)c1,21.8

# Molecular target: T1, 17-beta-hydroxysteroid dehydrogenase type 3 (Homo sapiens, UniProt P37058)
# T1 sequence (P37058 whole entry): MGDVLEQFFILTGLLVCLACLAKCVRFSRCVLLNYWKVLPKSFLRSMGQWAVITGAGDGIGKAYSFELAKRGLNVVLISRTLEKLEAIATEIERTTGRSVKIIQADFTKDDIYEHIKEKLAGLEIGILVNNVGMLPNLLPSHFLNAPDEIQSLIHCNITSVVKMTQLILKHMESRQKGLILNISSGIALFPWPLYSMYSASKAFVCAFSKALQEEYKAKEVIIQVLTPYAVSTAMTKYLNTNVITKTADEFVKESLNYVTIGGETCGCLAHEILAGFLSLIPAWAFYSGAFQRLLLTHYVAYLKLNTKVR
# Assay: Inhibition of human 17-beta-HSD3 expressed in LNCaP cells assessed as reduction in […]-3,17-dione to [14C]-testosterone at 3 uM incubated for 1 hr by thin layer chromatography
# Type: cell-based
# Conditions: not given
# How it was run: (§1)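 LNCaP cells overexpressing 17β-HSD3 were plated at 10^4 per well in medium without hygromycin for 2 days. 15 nM [14C]-4-androstene-3,17-dione plus inhibitor was then added (final DMSO 0.05%) for 1 h at 37°C. Steroids were Et2O-extracted and separated by silica TLC (toluene/acetone 4:1). % inhibition was taken from radioactivity-based % transformation versus a blank control.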
row,SMILES,inhibition at 3 µM [%]
1,COc1cccc(CN2CCN(C[C@@]3(O)CC[C@@]4(C)[C@@H](CC[C@@H]5[C@@H]4CC[C@]4(C)[C@H](O)CC[C@@H]54)C3)CC2)c1,3.8
2,COc1cccc(CN2CCN(C[C@@]3(O)CC[C@@]4(C)[C@@H](CC[C@@H]5[C@@H]4CC[C@]4(C)[C@@H](O)CC[C@@H]54)C3)CC2)c1,48.7
3,COc1cccc(CN2CCN(C[C@@]3(O)CC[C@@]4(C)[C@@H](CC[C@@H]5[C@@H]4CC[C@@]4(C)[C@H]5CCC4(F)F)C3)CC2)c1,-0.5
4,C#C[C@]1(O)CC[C@H]2[C@@H]3CC[C@H]4C[C@@](O)(CN5CCN(Cc6cccc(OC)c6)CC5)CC[C@]4(C)[C@H]3CC[C@@]21C,4
5,COc1cccc(CN2CCN(C[C@@]3(O)CC[C@@]4(C)[C@@H](CC[C@@H]5[C@@H]4CC[C@]4(C)C(=O)C(C)(C)C[C@@H]54)C3)CC2)c1,51.9
6,COc1cccc(CN2CCN(C[C@@]3(O)CC[C@@]4(C)[C@@H](CC[C@@H]5[C@@H]4CC[C@@]4(C)[C@H]5CC[C@]4(C)O)C3)CC2)c1,20.6

# System: HEK293
# Assay: Inhibition of human 17-beta-HSD10 expressed in HEK293 cells assessed as reduction in oxidation of [14C]-estradiol to [14C]-estrone at 0.3 uM incubated for 40 hrs by thin layer chromatography
# Type: cell-based
# Conditions: not given
# How it was run: (§2)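 Stably transfected HEK-293 cells expressing human 17β-HSD10 (G418-selected) were seeded at 2.5 x 10^5 per well for 24 h. Inhibitor was added from a DMSO stock (final DMSO 0.5%) with E2/[14C]-E2 (9:1, final 1 µM) for 40 h at 37°C. Steroids were Et2O-extracted, TLC-separated and quantified by radioactivity. % inhibition was taken from blank-corrected % transformation, run in triplicate.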
row,SMILES,inhibition [%]
1,COc1cccc(CN2CCN(C[C@@]3(O)CC[C@@]4(C)[C@@H](CC[C@@H]5[C@@H]4CC[C@]4(C)[C@H](O)CC[C@@H]54)C3)CC2)c1,13.5
2,COc1cccc(CN2CCN(C[C@@]3(O)CC[C@@]4(C)[C@@H](CC[C@@H]5[C@@H]4CC[C@]4(C)[C@@H](O)CC[C@@H]54)C3)CC2)c1,8.5
3,COc1cccc(CN2CCN(C[C@@]3(O)CC[C@@]4(C)[C@@H](CC[C@@H]5[C@@H]4CC[C@@]4(C)[C@H]5CCC4(F)F)C3)CC2)c1,5.5
4,C#C[C@]1(O)CC[C@H]2[C@@H]3CC[C@H]4C[C@@](O)(CN5CCN(Cc6cccc(OC)c6)CC5)CC[C@]4(C)[C@H]3CC[C@@]21C,22.4
5,COc1cccc(CN2CCN(C[C@@]3(O)CC[C@@]4(C)[C@@H](CC[C@@H]5[C@@H]4CC[C@]4(C)C(=O)C(C)(C)C[C@@H]54)C3)CC2)c1,10.8
6,COc1cccc(CN2CCN(C[C@@]3(O)CC[C@@]4(C)[C@@H](CC[C@@H]5[C@@H]4CC[C@@]4(C)[C@H]5CC[C@]4(C)O)C3)CC2)c1,20.5

# System: HEK293
# Assay: Potency index, ratio of (3R,5S,8R,9S,10S,13S,14S)-3-hydroxy-3-((4-(3-methoxybenzyl)piperazin-1-yl)methyl)-10,13-dimethyltetradecahydro-1H-cyclopenta[a]phenanthren-17(2H)-one IC50 to compound IC50 for inhibition of human 17-beta-HSD10 expressed in HEK-293 cells
# Type: cell-based
# Conditions: not given
row,SMILES,Ratio IC50
1,COc1cc(CN2CCN(C[C@@]3(O)CC[C@@]4(C)[C@@H](CC[C@@H]5[C@@H]4CC[C@]4(C)C(=O)CC[C@@H]54)C3)CC2)ccc1C,5.38
2,C#C[C@]1(O)CC[C@H]2[C@@H]3CC[C@H]4C[C@@](O)(CN5CCN(Cc6ccc(C(F)(F)F)c(OC)c6)CC5)CC[C@]4(C)[C@H]3CC[C@@]21C,1.8
3,C[C@]12CC[C@](O)(CN3CCN(C(=O)c4ccc(C(=O)c5ccccc5)cc4)CC3)C[C@@H]1CC[C@@H]1[C@@H]2CC[C@]2(C)C(=O)CC[C@@H]12,0.79
4,COc1cc(CN2CCN(C[C@@]3(O)CC[C@@]4(C)[C@@H](CC[C@@H]5[C@@H]4CC[C@]4(C)C(=O)CC[C@@H]54)C3)CC2)ccc1C(F)(F)F,16.1
5,C[C@]12CC[C@](O)(CN3CCN(Cc4cnc5ccccc5c4)CC3)C[C@@H]1CC[C@@H]1[C@@H]2CC[C@]2(C)C(=O)CC[C@@H]12,2.33

# Molecular target: T1, 17-beta-hydroxysteroid dehydrogenase type 3
# Assay: Inhibition of human 17-beta-HSD3 expressed in LNCaP cells assessed as reduction in […]-3,17-dione to [14C]-testosterone at 0.3 uM incubated for 1 hr by thin layer chromatography
# Type: cell-based
# Conditions: not given
# How it was run: as §1
row,SMILES,inhibition at 0.3 µM [%]
1,COc1cccc(CN2CCN(C[C@@]3(O)CC[C@@]4(C)[C@@H](CC[C@@H]5[C@@H]4CC[C@]4(C)[C@H](O)CC[C@@H]54)C3)CC2)c1,5.2
2,COc1cccc(CN2CCN(C[C@@]3(O)CC[C@@]4(C)[C@@H](CC[C@@H]5[C@@H]4CC[C@]4(C)[C@@H](O)CC[C@@H]54)C3)CC2)c1,5
3,COc1cccc(CN2CCN(C[C@@]3(O)CC[C@@]4(C)[C@@H](CC[C@@H]5[C@@H]4CC[C@@]4(C)[C@H]5CCC4(F)F)C3)CC2)c1,1.1
4,C#C[C@]1(O)CC[C@H]2[C@@H]3CC[C@H]4C[C@@](O)(CN5CCN(Cc6cccc(OC)c6)CC5)CC[C@]4(C)[C@H]3CC[C@@]21C,2
5,COc1cccc(CN2CCN(C[C@@]3(O)CC[C@@]4(C)[C@@H](CC[C@@H]5[C@@H]4CC[C@]4(C)C(=O)C(C)(C)C[C@@H]54)C3)CC2)c1,12.4
6,COc1cccc(CN2CCN(C[C@@]3(O)CC[C@@]4(C)[C@@H](CC[C@@H]5[C@@H]4CC[C@@]4(C)[C@H]5CC[C@]4(C)O)C3)CC2)c1,2

# System: HEK293
# Assay: Inhibition of human 17-beta-HSD10 expressed in HEK293 cells assessed as reduction in oxidation of [14C]-estradiol to [14C]-estrone at 3 uM incubated for 40 hrs by thin layer chromatography
# Type: cell-based
# Conditions: not given
# How it was run: as §2
row,SMILES,inhibition [%]
1,COc1cccc(CN2CCN(C[C@@]3(O)CC[C@@]4(C)[C@@H](CC[C@@H]5[C@@H]4CC[C@]4(C)[C@H](O)CC[C@@H]54)C3)CC2)c1,36.9
2,COc1cccc(CN2CCN(C[C@@]3(O)CC[C@@]4(C)[C@@H](CC[C@@H]5[C@@H]4CC[C@]4(C)[C@@H](O)CC[C@@H]54)C3)CC2)c1,42.4
3,COc1cccc(CN2CCN(C[C@@]3(O)CC[C@@]4(C)[C@@H](CC[C@@H]5[C@@H]4CC[C@@]4(C)[C@H]5CCC4(F)F)C3)CC2)c1,40.8
4,C#C[C@]1(O)CC[C@H]2[C@@H]3CC[C@H]4C[C@@](O)(CN5CCN(Cc6cccc(OC)c6)CC5)CC[C@]4(C)[C@H]3CC[C@@]21C,45.8
5,COc1cccc(CN2CCN(C[C@@]3(O)CC[C@@]4(C)[C@@H](CC[C@@H]5[C@@H]4CC[C@]4(C)C(=O)C(C)(C)C[C@@H]54)C3)CC2)c1,27.9
6,COc1cccc(CN2CCN(C[C@@]3(O)CC[C@@]4(C)[C@@H](CC[C@@H]5[C@@H]4CC[C@@]4(C)[C@H]5CC[C@]4(C)O)C3)CC2)c1,41.9
